These results are taken from the EternaBench riboswitch data.

For orientation: apparent Kd means a dissociation constant that holds for the conditions of the assay.

The subject of the series is MS2 coat protein. Briefly: apparent Kd, MS2 coat protein; higher = weaker binding; RNA-MaP array; FMN 200 µM where present. The essentials:
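The titrant was SNAP-549-labelled MS2 coat protein, run from 0.7 or 1.5 nM in doubling steps to 3 µM. It was applied to designs transcribed by stalled E. coli RNA polymerase on Illumina sequencing-chip clusters, without ligand first and then with constant ligand, in 100 mM Tris-HCl pH 7.5, 80 mM KCl, 4 mM MgCl2, BSA, DTT, yeast tRNA and Tween-20. The apparent Kd is the median of filtered per-cluster binding-curve fits, with green signal normalised to red-channel RNA signal and control-cluster median Fmax.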

Setting [1] is: designed as: OFF switch for flavin mononucleotide, no ligand.
Setting [2] is: ligand present: flavin mononucleotide, designed as: OFF switch for flavin mononucleotide.
Setting [3] is: designed as: ON switch for flavin mononucleotide, no ligand.
The mark [4] stands for this setting: ligand present: flavin mononucleotide, designed as: ON switch for flavin mononucleotide.

For the sequence “UUUUAGUAAGGAUAUGCGUAGAUCUCGGAAACGAGAUCUACGCAGAAGGUACAUGAGGAUCACCCAUGUAGAUU”, the “apparent Kd” value is 17.4 nM under setting [1] and 22.3 nM under setting [2].
Turning to “AUAAUUUUGUAGAAGGUACGUGAUUAGUCAAAGUAAGGAUAUACUGACAUGAGGAUCACCCAUGUUUUAAUAGUUAACAGUUCU”, the “apparent Kd” value stood at 12.8 nM under setting [3] and 7.99 nM under setting [4].
For “ACCGAAUGAACAUGAGGAUCACCCAUGUACAGGAAACUGAAUGAGGAUAUCCAUAGCAAAGCUAUGGAGAAGGCAUGGGUCGGU”, in that order: 363 nM and 110 nM.
Take “GUGGUCAGACAUGAGGAUCACCCAUGUGGAAUAAAUAAGGAGAAGGAUAUGAAAUAUAGGAUAUAUCAGAAGGUCUGGUUGGUG”: the “apparent Kd” value turned out to be 72.2 nM under setting [3] and 77.1 nM under setting [4].
Turning to “ACAUGAGGAUCACCCAUGUUAUCCGGGACUUCAAUUAUUUCUAGAAGGCUGUUUACUUGUUAGUCAGAGGAUAUAGAAUUAAAU”, the “apparent Kd” value under setting [1] turned out to be 10.7 nM and the “apparent Kd” value under setting [2] turned out to be 12.5 nM.
For “ACAUACAUUCGAGGAUAUCGGUGAUUAAUUUUACGAGAAGGCGAUAUAAGAUUUAAUAUUUUAGACAUGAGGAUCACCCAUGUA”, the “apparent Kd” value by setting is: under setting [3], 27.6 nM; under setting [4], 22.7 nM.
Take “UUACGGAUAGAGGAUAUAUUAAGGAAAGUUUCGAUAGAAGGCUAGACAUGAGGAUCACCCAUGUAUAUUGGGAU”: the “apparent Kd” value runs as follows: under setting [1], 131 nM; under setting [2], 151 nM.
In the same order, the values of “GUGAAGUGAGGAUAUACGAGAGAGGCUGAACCUGGAGAGAAGUAGAAGGCACAUGAGGAUCACCCAUGUUAGGA” are 39.6 nM and 30.3 nM.
For “GUAGUGUAUGUAGGAUAUGUGAAGGAAACAUUUACAGAAGGACAUGAGGAUCACCCAUGUAUUUCAGUCACCAAUGUGACUGAU”, in that order: 24.7 nM and 43.4 nM.
For “GCUGACGAUGUAGGAUAUCUCGACGAUAAGUCGAGAGAAGGACAUGAGGAUCACCCAUGUAACUCAACGUCAGCGAGGAAACUC”, in that order: 17.8 nM and 20.6 nM.
For the sequence “UGAGCCUCGUGAGGAUAUACAUGAGGAUCACCCAUGUAAUAAAGUGAGCGGAGGAAACUCCGAAUGUAGAAGGCACGAGGCUCA”, the “apparent Kd” value runs as follows: under setting [1], 26 nM; under setting [2], 186 nM.
As for “UGCUACGUUUCGUAGCAGCUAGGUGAGGAUAUUCAAUUUUUCACAUGAGGAUCACCCAUGUAUGUGAAGAAGGCGCCUAGAAAG”, the “apparent Kd” value was 12.3 nM under setting [3] and 5.26 nM under setting [4].
Regarding “GAGAAGGUAGGAUAUACGAAUAAAUAGGGUAGGAAGAAGACACAUGAGGAUCACCCAUGUAGAAGGACCAAGAU”, the “apparent Kd” value came to 18.8 nM under setting [1] and 38.3 nM under setting [2].
For the sequence “AUUUAUUAGUAAGGAUAUACUAGCGAUUUGCUUGUAGAAGGUACAGUCUUAUGUAUAACAUGUUAACAUGAGGAUCACCCAUGU”, the “apparent Kd” value was determined as 44.4 nM under setting [3] and 27.5 nM under setting [4].
As to “UGCCCAAAUGGGCCGUGGCAGCGUGAGGAUAUGGGUUGGAUACAUGAGGAUCACCCAUGUUCCUCCUAGAAGGCACUUGUAACC”, the “apparent Kd” value runs as follows: under setting [3], 183 nM; under setting [4], 41.5 nM.
As for “GUUAGCGCAGGAUAUACAUGAGGAUCACCCAUGUCCUCAUGCGUUAAAGAGGUGAUCCGUAGAAGGGUGUAAAC”, the “apparent Kd” value runs as follows: under setting [1], 180 nM; under setting [2], 250 nM.
On to “GUAAAUCAUGUAGGAUAUGCAUGGCGAAGCUACGCAGAAGGACAUGAGGAUCACCCAUGUGCUAGCUACCGAGUUCGGUGGCAA”, for which the “apparent Kd” value was found to be 77.1 nM under setting [1] and 354 nM under setting [2].
Take “UUUGAAUUGCAAGGAUAUCUUAUUUAGAUUUUAAGAGAAGGUGCUUUACAGUUACAUGAGGAUCACCCAUGUCUUUCUUUUUAU”: the “apparent Kd” value is, setting by setting: under setting [3], 24.8 nM; under setting [4], 20 nM.
For “CGAAGUAGCACAGGAUAUCAUACAUGAGGAUCACCCAUGUCAAGAAACAAAUGAGAAGGGUGCAGGCGGUGUUGGAGCUGUUGC”, in that order: 99.4 nM and 14.1 nM.
For “UUGGUGGUUUCCCGCGCUAAGAUAGGAGAAGGGUGACUGGACAUGAGGAUCACCCAUGUAUCGGCACAGGAUAUCCACAUUAAU”, in that order: 223 nM and 334 nM.
In the same order, the values of “GUAGCAUAAUCAGGAUAUUCAGCGAAUAGAUUGACAUGAGGAUCACCCAUGUGGCGAAAGCCUAGGGAGAAGGGAUAAUGCUAC” are 405 nM and 42.1 nM.
In the case of “ACCACGUUAGCGAUAUGAUCGAGAGAUCAUGUCGCUAAUUUUAGAAGGACAUGAGGAUCACCCAUGUAGGAUAUGGGACGUGGA”, the “apparent Kd” value by setting is: under setting [3], 14.7 nM; under setting [4], 7.88 nM.
With “UCACGGGACUAAGGAUAUACAUGAUCCAUUUUUGUAGAAGGUAGAAUGUUAGAUCAUAAACUAAACAUGAGGAUCACCCAUGUU”, the “apparent Kd” value under setting [1] was 23.5 nM and the “apparent Kd” value under setting [2] is 22.5 nM.
With “AUUUUAAUAUAGGAUAUCGAAUUUAUUAUUUAACGAGAAGGAUAAACAUGAGGAUCACCCAUGUGGUAUCAUGG”, the “apparent Kd” value was 126 nM under setting [1] and 117 nM under setting [2].
